From PubChem
A selection: hits, their analogues and other compounds. The true share with any hit is near 3.1%.
MBD2 DNA inh: MBD2-methylated oligo binding inhibition; Q9UBB5; inhibition, % at 4.4 µM; hit rate 0.31% among 370,000; TR-FRET, MBD2 binding to methylated oligonucleotide; in the data active = inhibition above about 13%
UHRF1 MBD2 ctr: blocks human UHRF1 binding to methylated DNA; Q96T88; UHRF1 binding to methylated oligo, TR-FRET; AID 687016; inhibition, % at 4.4 µM; hit rate 0.75% among 370,000; in the data active = inhibition above about 21%;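 also: UHRF1 SRA domain binding a hemimethylated CpG hairpin DNA probe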
Target sequence (Q96T88 whole entry, looked up, the tested form may be a part): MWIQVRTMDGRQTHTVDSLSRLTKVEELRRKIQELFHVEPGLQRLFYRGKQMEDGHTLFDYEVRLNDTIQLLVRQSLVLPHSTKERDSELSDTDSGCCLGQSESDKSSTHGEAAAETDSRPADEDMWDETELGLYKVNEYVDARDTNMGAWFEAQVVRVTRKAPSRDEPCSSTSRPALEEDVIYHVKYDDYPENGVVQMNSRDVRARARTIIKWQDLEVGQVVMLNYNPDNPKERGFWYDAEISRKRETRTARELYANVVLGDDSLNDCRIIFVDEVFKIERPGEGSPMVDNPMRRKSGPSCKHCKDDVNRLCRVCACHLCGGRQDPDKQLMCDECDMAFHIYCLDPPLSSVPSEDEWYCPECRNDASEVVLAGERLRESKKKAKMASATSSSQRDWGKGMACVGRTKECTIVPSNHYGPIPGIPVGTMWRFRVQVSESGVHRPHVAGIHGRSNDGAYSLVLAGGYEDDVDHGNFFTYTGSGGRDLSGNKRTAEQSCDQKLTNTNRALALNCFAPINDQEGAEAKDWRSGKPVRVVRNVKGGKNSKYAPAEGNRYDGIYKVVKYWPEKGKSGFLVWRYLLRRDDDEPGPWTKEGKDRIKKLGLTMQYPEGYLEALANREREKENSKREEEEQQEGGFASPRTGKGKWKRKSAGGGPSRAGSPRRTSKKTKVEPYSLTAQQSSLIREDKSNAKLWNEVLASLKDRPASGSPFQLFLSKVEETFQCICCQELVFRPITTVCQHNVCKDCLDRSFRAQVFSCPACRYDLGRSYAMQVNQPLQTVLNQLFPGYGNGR
CSN deneddyl inh: CSN deneddylation inhibition; Purified CSN, SCF-Nedd8-OG deneddylation, fluorescence polarization; inhibition, % at 12.5 µM; hit rate 0.38% among 360,000;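 active = pattern-corrected inhibition above about 35%, with an unprinted fluorescence ratio check between 0.5 and 1.5, limit read from the data, passing the limit was not always enough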
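Assay system: HEK293T-derived human Csn5 enzyme; quantity: 0.24 nM enzyme; medium: Tris/NaCl/DTT buffer, pH 7.5; also added: substrate SCFSkp2-Nedd8OG, 10 nM; doses: 12.5 µM compound; schedule: 90 min reaction at room temperature; signal: FP; read-out: % inhibition of substrate cleavage by Csn5; benchmarks: substrate-only high control, full reaction low control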
LEDGF integ inh: blocks HIV-1 LEDGF/p75-dependent DNA integration; TR-FRET IN-LEDGF/p75 DNA integration, Eu/Cy5; inhibition, % at 3.7 µM; hit rate 0.64% among 370,000; AID 743269;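 active = inhibition above the screen-wide mean plus 3 SD, cut at about 13% in these data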;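 also: signal is the Cy5 over europium emission ratio at 671 and 618 nm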
rCAG binder: r(CAG) repeat RNA binding; TO-PRO-1 dye displacement fluorescence; inhibition, % at 3 µM; hit rate 1.3% among 370,000; AID 651821;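 active = inhibition above the plate cutoff, the mean of all test compounds on that plate plus 3 SD, cut at about 35% in these data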;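 also: higher means more dye released from RNA so lower well fluorescence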
ATG4B inhibitor: blocks human ATG4B protease cleavage of LC3 substrate; inhibition, % at 8.33 µM; hit rate 0.51% among 340,000; ATG4B cleavage of LC3-PLA2, NBD-HPC fluorescence, 1 h; Q9Y4P1; in the data active = inhibition above about 40%
IN multimer act: activates HIV-1 integrase multimerization in LEDGF counter-screen; AID 1053131; activation, % at 7.7 µM; hit rate 17% among 2,000; shares compounds with LEDGF integ inh; TR-FRET HIV-1 integrase multimerization, biochemical; in the data active = activation above about 8.9%
TR-FRET interf: optically interferes with TR-FRET readout in LEDGF counter-screen. shares compounds with LEDGF integ inh. TR-FRET optical interference counterscreen, HIV-1 IN multimerization. inhibition, % at 7.7 µM. 2,000 tested, under 10 active;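 active = inhibition above the mean over all tested compounds plus 3 SD, which no compound reached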
LEDGF integ conf: confirmation of HIV-1 LEDGF/p75-dependent integration inhibitors. hit rate 36% among 2,000. inhibition, % at 3.7 µM. shares compounds with LEDGF integ inh. AID 1053136. TR-FRET LEDGF/p75-dependent HIV-1 integration, biochemical; in the data active = inhibition above about 14%
Large screens that a line does not name were inactive (follow-up assays come after a bar, where shown).

CC(CCc1ccccc1)NC(=S)NC(=O)c1ccco1 (stereo unspecified)	none
Cc1ccc(-n2ccnc(SCC(=O)NCCc3ccccc3)c2=O)cc1F	LEDGF integ inh 17 | IN multimer act inactive | TR-FRET interf inactive | LEDGF integ conf inactive
O=C1COc2ccc(C(=O)c3ccccc3)cc2CN1	LEDGF integ inh 50.0 | IN multimer act inactive | TR-FRET interf inactive | LEDGF integ conf inactive
O=C(NC(=S)N(CCc1ccccc1)CCc1ccccc1)c1ccco1	LEDGF integ inh 15 | IN multimer act inactive | TR-FRET interf inactive | LEDGF integ conf 20
C[C@H]1CN([C@@H](C)CO)C(=O)CCCn2nncc2CO[C@@H]1CN(C)S(=O)(=O)c1ccc(Oc2ccccc2)nc1	LEDGF integ inh 26 (no result: ATG4B inhibitor) | IN multimer act inactive | TR-FRET interf inactive | LEDGF integ conf inactive
N#C/C(=C\c1ccc([N+](=O)[O-])o1)c1nc2ccccc2[nH]1	none (no result: CSN deneddyl inh)
O=C(NC1CCCC1)c1ccc2nc(-c3ccco3)c(-c3ccco3)nc2c1	none (no result: MBD2 DNA inh, UHRF1 MBD2 ctr, LEDGF integ inh, rCAG binder)
CCC(C)[C@H](NC(=O)[C@H](Cc1ccccc1)NC(=O)OC(C)(C)C)C(=O)NCc1ccccc1Br (stereo partly specified)	none (no result: CSN deneddyl inh, ATG4B inhibitor)
O=C(N/N=C/C=C/c1ccco1)c1cccnc1	LEDGF integ inh 26.6 | IN multimer act inactive | TR-FRET interf inactive | LEDGF integ conf 34.4
CCS(=O)(=O)N1CCC2(CC1)OCCN2S(=O)(=O)c1ccccc1	LEDGF integ inh 26 (no result: ATG4B inhibitor) | IN multimer act inactive | TR-FRET interf inactive | LEDGF integ conf inactive
Cc1nnc(N/N=C/c2cc(C)n(-c3ccc(F)cc3)c2C)n1N	LEDGF integ inh 45.0 | IN multimer act inactive | TR-FRET interf inactive | LEDGF integ conf inactive
CCCC1CCC2(CCCN2CCOC(=S)Nc2cccc(Cl)c2)CC1 (stereo unspecified)	none (no result: CSN deneddyl inh, rCAG binder, ATG4B inhibitor)
CCOc1cc(/C=N/Nc2nnc(C)n2N)ccc1O	LEDGF integ inh 66.0 | IN multimer act inactive | TR-FRET interf inactive | LEDGF integ conf inactive
COc1ccccc1C(=O)N1CCCC(c2nc(-c3cccs3)no2)C1 (stereo unspecified)	none (no result: CSN deneddyl inh, ATG4B inhibitor)
COc1ccc(S(=O)(=O)N2CCOCC2)cc1C(=O)Nc1cc(C)on1	LEDGF integ inh 86 | IN multimer act inactive | TR-FRET interf inactive | LEDGF integ conf inactive
CCOc1cc(/C=N/Nc2ncnc(Cl)c2N)ccc1O	none
CC1(C(=O)NCCC(F)(F)F)Cc2c(-c3cccc(C(N)=O)c3)ccnc2O1 (stereo unspecified)	LEDGF integ inh 14.2 (no result: ATG4B inhibitor) | IN multimer act inactive | TR-FRET interf inactive | LEDGF integ conf inactive
CCCOc1ccc(CC(=O)NCCc2ccccc2)cc1OC	LEDGF integ inh 13.9 | IN multimer act inactive | TR-FRET interf inactive | LEDGF integ conf inactive
CC(Nc1cccc2ccccc12)C(=O)N/N=C/c1ccc([N+](=O)[O-])cc1 (stereo unspecified)	LEDGF integ inh 16 | IN multimer act inactive | TR-FRET interf inactive | LEDGF integ conf inactive
O=C(N/N=C/C=C\c1ccco1)c1ccccn1	none
COC(=O)[C@H](C(C)C)N1CCc2nnn(Cc3ccccc3)c2-c2cc(F)ccc2S1(=O)=O	none (no result: CSN deneddyl inh, ATG4B inhibitor)
CC1NC(=O)NC1CCCCCC(=O)Nc1ccc(F)cc1 (stereo unspecified)	LEDGF integ inh 83.5 | IN multimer act inactive | TR-FRET interf inactive | LEDGF integ conf 92.6
Cc1ccc(S(=O)(=O)N2C(c3cccc(Cl)c3)CC=C(C(=O)O)C2c2cccc(Cl)c2)cc1 (stereo unspecified)	none (no result: ATG4B inhibitor)
CCc1nnc(N/N=C/c2c(F)cccc2Cl)n1N	LEDGF integ inh 56.6 | IN multimer act inactive | TR-FRET interf inactive | LEDGF integ conf inactive
C[N+]1=C2N[C@@H](c3ccccc3)CC(=O)N2/C(=C\c2ccccc2)[C@@H]1Cc1ccccc1	none (no result: CSN deneddyl inh, rCAG binder, ATG4B inhibitor)
O=CN/C=C/c1cc(O)ccc1O	LEDGF integ inh 24.4 | IN multimer act 18.1 | TR-FRET interf inactive | LEDGF integ conf inactive
COc1ccc(CC(=O)OC(C)CN2CCCCC2)cc1 (stereo unspecified)	LEDGF integ inh 15.0 | IN multimer act inactive | TR-FRET interf inactive | LEDGF integ conf inactive
Cc1nnc(N/N=C/c2ccccc2O)n1N	LEDGF integ inh 58.9 | IN multimer act inactive | TR-FRET interf inactive | LEDGF integ conf inactive
COC(=O)C(Cc1ccccc1)NC(=O)CCc1c[nH]c2ccccc12 (stereo unspecified)	none
COc1ccc(C)cc1NC(=O)CSc1nnc(-c2n[nH]c3c2CCC3)n1N	none (no result: CSN deneddyl inh, ATG4B inhibitor)
CNC(=O)CSc1nc2ccccc2c(=O)n1-c1cc(OC)ccc1OC	LEDGF integ inh 17.5 | IN multimer act inactive | TR-FRET interf inactive | LEDGF integ conf inactive
C[C@H](O)[C@@H]1CN2CCc3c([nH]c4c(-c5ccc6c(c5)OCO6)cccc34)[C@@H]2C[C@@H]1N(C)C(=O)Nc1ccccc1	none (no result: CSN deneddyl inh, ATG4B inhibitor)
COc1ccc(N(C(C)C(=O)N/N=C/c2cccnc2)S(C)(=O)=O)cc1 (stereo unspecified)	LEDGF integ inh 35 | IN multimer act inactive | TR-FRET interf inactive | LEDGF integ conf inactive
O=C(Nc1cccc([N+](=O)[O-])c1)NC1CCCCN(Cc2cccc(Cl)c2)C1=O (stereo unspecified)	none (no result: CSN deneddyl inh, ATG4B inhibitor)
Cc1ccccc1Cn1cc(CN2[C@H](Cc3ccccc3)COc3cc(Br)ccc3S2(=O)=O)nn1	none (no result: CSN deneddyl inh, ATG4B inhibitor)
Oc1ccc(N=Nc2ccccc2-c2nn[nH]n2)c(O)c1	LEDGF integ inh 19.3, rCAG binder 79.0 | IN multimer act 17.9 | TR-FRET interf inactive | LEDGF integ conf inactive
Cc1ccc(NC2=C/C(=N/S(=O)(=O)c3cccs3)c3ccccc3C2=O)cc1	none
O=C(N/N=C/C=C/c1ccco1)c1cnccn1	LEDGF integ inh 26.3 | IN multimer act inactive | TR-FRET interf inactive | LEDGF integ conf 20.4
Nc1[nH]n2c(=O)c3c(nc2c1N=Nc1ccc(Cl)cc1)CCCC3	none
C=CCn1c(SCC(=O)Nc2ccc(CCCC)cc2)nnc1-c1ccc(Cl)cc1	none (no result: CSN deneddyl inh, ATG4B inhibitor)
O=C(NN=Cc1ccc(-c2ccccc2)cc1)c1cc(-c2ccc(Cl)cc2)n[nH]1	none (no result: CSN deneddyl inh, ATG4B inhibitor)
COc1ccc(C[N+]2=C(N)NC3=C(C)Cn4c(=O)n(-c5ccccc5)c(=O)n4C3C2)c(OC)c1 (stereo unspecified)	none (no result: CSN deneddyl inh, ATG4B inhibitor)
NS(=O)(=O)c1ccc(N/N=C/c2ccc(O)cc2O)c([N+](=O)[O-])c1	none
O=C(CSc1ccccn1)Nc1ccc2c(c1)OCCO2	none
Cc1ccc(N(C)c2nc(N)nc(N)c2N=O)cc1	LEDGF integ inh 14.4 (no result: CSN deneddyl inh, ATG4B inhibitor) | IN multimer act inactive | TR-FRET interf inactive | LEDGF integ conf 17.2
COc1ccccc1C=NN=C(NN=Cc1ccccc1OC)NN=Cc1ccccc1OC	LEDGF integ inh 32.1 | IN multimer act inactive | TR-FRET interf inactive | LEDGF integ conf inactive
O=C(Nc1cc(Br)ccc1O)c1cc(-c2ccccc2)on1	none
Cc1cccc(NC(=S)NCc2ccccc2Cl)c1C	none
C#Cc1cccc(OC[C@@H](O)CN2CCC(C(O)(c3ccccc3)c3ccccc3)CC2)c1	none (no result: CSN deneddyl inh, ATG4B inhibitor)
Nc1ccc(N2CCN(CCCCN3C(=O)C4CCCN4C3=O)CC2)cc1 (stereo unspecified)	LEDGF integ inh 21.7 | IN multimer act inactive | TR-FRET interf inactive | LEDGF integ conf inactive
